Common to all, as to format: functional
Assay [1] relates to Mus musculus. Description: Minimum effective dose administered subcutaneously in mouse passive avoidance test. The conditions noted are these: sc, read-out: MED. An outline of the steps: (§1)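 Mouse passive avoidance with scopolamine-induced amnesia (1.5 mg/kg ip after training; 40 cm fall into 10 °C water as punishment). Compounds are given sc in 1:10 dilution steps 20 min before training, in saline or DMSO/H2O. […] Piracetam is the ip reference.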

The species named for assay [2] is Mus musculus. The assay is described as follows: (§2) Change in entry latency expressed as [(entry latency on day 2)-(entry latency on day 1)]. An outline of the steps:
(§3)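 Mouse passive avoidance test using a light/dark box. Entering the dark side drops the mouse 40 cm into 10 °C water. Training is on day 1 and retention 24 h later. Test drug is given sc 20 min before training, in saline or DMSO/H2O vehicle. […] Mice not entering within 60 s are excluded. Retention latency is capped at 120 s. Δ = day 2 − day 1 latency.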

Assay [3] concerns Mus musculus. The assay is described as follows: Minimum effective dose administered subcutaneously in mouse, activity given with reference to piracetam. The note with it: for minimal effective dose: Mus musculus, sc, read-out: MED. An outline of the steps:
as §1

The test system of assay [4] is Mus musculus. The assay is described as follows: Nootropic effect of the compound, when administered subcutaneously, on mouse passive Avoidance test, using Scopolamine as Amnesic drug on 1 st day.
The test system of assay [5] is Mus musculus. Description: Nootropic effect of the compound, when administered subcutaneously, on mouse passive Avoidance test, using Scopolamine as Amnesic drug on 2 nd day.
The test system of assay [6] is Mus musculus. The assay is described as follows: Nootropic effect of the compound, when administered subcutaneously, on mouse passive Avoidance test, using Scopolamine as Amnesic drug on 2nd day. An outline of the steps: as §3
The species named for assay [7] is Mus musculus. The description is as §2. This is another data set of the same source.
The species named for assay [8] is Mus musculus. Description: Change in entry latency expressed as [(latency on day 2)-(latency on day 1)]. An outline of the steps: as §3
The test system of assay [9] is Mus musculus. Description: Effect of 0.1 mg/kg compound in the presence of saline on Amnesia in mouse passive Avoidance test on 1st day. An outline of the steps:
(§4)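 Mouse passive avoidance without an amnesic agent. Compound is given ip at 0.1 mg/kg 20 min before training, followed by saline. Entry latency into the dark compartment (punishment: 40 cm fall into 10 °C water) is recorded on day 1 and in retention 24 h later, capped at 120 s. Compared with saline controls.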

The subject of assay [10] is Mus musculus. Description: Effect of 0.1 mg/kg compound in the presence of saline on Amnesia in mouse passive Avoidance test on 2nd day, ip. The conditions noted are these: route intraperitoneal. Put shortly: as §4
Assay [11] deals with Mus musculus. The assay is described as follows: Effect of 0.1 mg/kg compound on Amnesia induced by Baclofen (2 mg/Kg ip) in mouse passive Avoidance test on 1 st day at 0.1 mg/kg, ip. An outline of the steps: (§5)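 Mouse passive avoidance. Compound is given ip 20 min before training. Diphenhydramine (20 mg/kg ip) or baclofen (2 mg/kg ip) is injected immediately after training. Entry latency into the dark, water-pitfall compartment is measured on day 1 and 24 h later, capped at 120 s. Compared with amnesic-only mice.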

Assay [12] relates to Mus musculus. Description: Effect of 0.1 mg/kg compound on Amnesia induced by diphenhydramine (20 mg/Kg) in mouse passive Avoidance test on 1st day (no. of animals = 12). Put shortly: as §5
Assay [13] has as its system Mus musculus. Description: Effect of 0.1 mg/kg compound on Amnesia induced by diphenhydramine (20 mg/Kg) in mouse passive Avoidance test on 1st day; (no. of animals = 11). Put shortly: as §5
In assay [14] the test system is Mus musculus. The assay is described as follows: Effect of 0.1 mg/kg compound on Amnesia induced by diphenhydramine (20 mg/Kg) in mouse passive Avoidance test on 2 nd day (no. of animals = 11). Put shortly: as §5
The subject of assay [15] is Mus musculus. The assay is described as follows: Effect of 0.1 mg/kg compound on Amnesia induced by diphenhydramine (20 mg/Kg) in mouse passive Avoidance test on 2 nd day (no. of animals = 12). An outline of the steps:
as §5

Assay [16] relates to Mus musculus. Description: Effect of compound on Amnesia induced Clonidine (0.125 mg/kg) in mouse passive Avoidance test on 1st day at 0.1 mg/kg, ip. The note with it: route intraperitoneal. An outline of the steps: (§6)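 Mouse passive avoidance. Compound is given ip 20 min before training. Clonidine (0.125 mg/kg ip) is injected 60 min before training. Entry latency into the dark compartment (40 cm fall into 10 °C water) is measured on day 1 and 24 h later, capped at 120 s. Compared with clonidine-only mice.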

In assay [17] the test system is Mus musculus. The assay is described as follows: Effect of compound on Amnesia induced Clonidine (0.125 mg/kg) in mouse passive Avoidance test on 2 nd day at 0.1 mg/kg, ip. The conditions noted are these: route intraperitoneal. Put shortly:
as §6

In assay [18] the test system is Mus musculus. Description: Effect of compound on Amnesia induced by Baclofen (2 mg/Kg ip) in mouse passive Avoidance test on 2 nd day at 0.1 mg/kg, ip. The note with it: route intraperitoneal. Put shortly: as §5
For assay [19], the system named is Mus musculus. Description: Minimum effective dose administered subcutaneously in mouse, activity given with reference to piracetam, dose administered is limited by solubility problems. The note with it: sc, read-out: MED. Put shortly:
as §1

In assay [20] the test system is Mus musculus. The assay is described as follows: Minimum effective dose administered intraperitoneally in mouse passive avoidance test. The conditions noted are these: ip, read-out: MED.

“And” between values parts separate entries of the source, which are not always exact repeats. Identical values can stand only once.

As for `CCCC(=O)N1CCN(S(=O)(=O)c2ccc(F)cc2)CC1`, the minimal effective dose in the assay with Mus musculus [1] was greater than 10 mg/kg.

Consider `CCCC(=O)N1CCN(C(=O)c2ccc(F)cc2)CC1`, for which the “Change in entry latency” value in the assay listed under Mus musculus [2] is reported as 92.2 s. Also, in the assay on Mus musculus [3], the minimal effective dose came to 10 mg/kg. Moreover, the results for the Entry latency in the assay on Mus musculus [4] and in the assay on Mus musculus [5] were 19.8 s and 112 s, respectively.

`CCC(=O)N1CCN(Cc2ccccc2)CC1`: the “Change in entry latency” value in the assay listed under Mus musculus [2] was found to be 81.1 s. Also, in the assay on Mus musculus [3], the minimal effective dose was determined as 10 mg/kg. For the same compound, the Entry latency with Mus musculus [4] came to 12.8 s; in the assay on Mus musculus [6], 93.9 s.

As to `CC(=O)N1CCN(S(=O)(=O)c2ccc(F)cc2)CC1`, the Entry latency in the assay listed under Mus musculus [7] turned out to be 69.2 s; in the assay on Mus musculus [4], 19.8 s; with Mus musculus [5] it was 89 s. In addition, the minimal effective dose with Mus musculus [3] was 0.01 mg/kg.

On to `CCC(=O)N1CCN(C(=O)c2ccccc2)CC1`, for which the “Change in entry latency” value in the assay listed under Mus musculus [2] was 71 s and 69.1 s and 68.5 s and 67 s; in the assay filed under Mus musculus [8] it was 56 s and 63.8 s. The Entry latency was determined as 17.2 s in the assay on Mus musculus [9]; 86.3 s in the assay on Mus musculus [10]; 17.2 s with Mus musculus [11]; 14.4 s in the assay on Mus musculus [12]; 15.8 s in the assay on Mus musculus [13]; 84.3 s with Mus musculus [14]. Further, the Entry latency was determined as 81.4 s in the assay on Mus musculus [15]; 15 s with Mus musculus [16]; 78.8 s with Mus musculus [17]; 73.2 s in the assay on Mus musculus [18]; 20.5 s in the assay on Mus musculus [4]; 91.5 s in the assay with Mus musculus [5]. In addition, in the assay with Mus musculus [3], the minimal effective dose is 0.001 mg/kg.

In the case of `CCC(=O)N1CCN(C(=O)c2ccc(F)cc2)CC1`, the “Change in entry latency” value in the assay listed under Mus musculus [2] stood at 60.2 s. In the assay with Mus musculus [3], the minimal effective dose came to 30 mg/kg. The Entry latency in the assay on Mus musculus [4] is given as 16.9 s; in the assay with Mus musculus [5], 77.1 s.

Regarding `CCCC(=O)N1CCN(S(=O)(=O)c2ccccc2)CC1`, the “Change in entry latency” value in the assay listed under Mus musculus [2] stood at 70.4 s. Besides, the minimal effective dose in the assay on Mus musculus [1] came to 1 mg/kg. Besides, the Entry latency worked out at 15 s in the assay with Mus musculus [4] and 85.4 s in the assay on Mus musculus [5].

As to `CCC(=O)N1CCN(S(=O)(=O)c2ccc(OC)cc2)CC1`, the minimal effective dose in the assay with Mus musculus [19] is greater than 1 mg/kg.

For `CCC(=O)N1CCN(S(=O)(=O)c2ccccc2)CC1`, the Entry latency in the assay filed under Mus musculus [7] was found to be 113 s; in the assay on Mus musculus [4] it was 19 s; in the assay on Mus musculus [5], 132 s. The minimal effective dose in the assay with Mus musculus [1] is 0.1 mg/kg.

On to `CCC(=O)N1CCN(S(=O)(=O)c2ccc(Cl)cc2)CC1`, for which the minimal effective dose in the assay on Mus musculus [1] is greater than 0.1 mg/kg.

As to `CC(=O)N1CCN(S(=O)(=O)c2ccccc2)CC1`, the Entry latency was 86.5 s in the assay filed under Mus musculus [7], 17.5 s in the assay on Mus musculus [4] and 104 s in the assay with Mus musculus [5]. The minimal effective dose in the assay on Mus musculus [3] was determined as 0.01 mg/kg.

With `CCC(=O)N1CCN(S(=O)(=O)c2ccc(F)cc2)CC1`, the Entry latency is 74.7 s in the assay filed under Mus musculus [7], 15.9 s in the assay on Mus musculus [4] and 90.6 s with Mus musculus [5]. Also, the minimal effective dose with Mus musculus [1] amounted to 0.01 mg/kg.

Consider `CC1C[C@@H]2CN(C(=O)c3ccccc3)CCN2C1=O` (stereo in doubt; endo), for which the minimal effective dose in the assay on Mus musculus [3] was 1 mg/kg.

With `CC1C[C@@H]2CN(C(=O)c3ccccc3)CCN2C1=O` (stereo in doubt; exo), the MED in the assay with Mus musculus [3] stood at 1 mg/kg.

Regarding `CN1[C@@H]2C[C@@H](OC(=O)[C@H](CO)c3ccccc3)C[C@H]1[C@@H]1O[C@@H]12` [SCOPOLAMINE], in the assay on Mus musculus [20], the minimal effective dose was 1.5 mg/kg.

The values are drawn from ChEMBL document CHEMBL1133526, “Molecular simplification of 1,4-diazabicyclo[4.3.0]nonan-9-ones gives piperazine derivatives that maintain high nootropic activity” (2000).
